Source: PubChem BioAssay
Pf Dd2 inh: P. falciparum Dd2 growth inhibition | activity change, % at 10 µM | AID 1159554 | SYBR Green, 72 h; hits give low values | 94,000 compounds, 2.3% hits; in the data active = activity change below about -80%; inconclusive = no clear call, values can overlap the other calls
KDM4C inh: KDM4C (human) demethylase inhibition; GST-KDM4C 2-372, H3K9me3 peptide, LANCE TR-FRET; inhibition, % at 12.5 µM; 96,000 compounds, 0.15% hits; AID 720574;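 active = mean replicate inhibition above about 25%, with at least 55% of replicates also reaching it, limit read from the data, passing the limit was not always enough; inconclusive = only one of those two conditions met; inactive = neither condition met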
Target sequence (Q9H3R0 2-372 limits assumed): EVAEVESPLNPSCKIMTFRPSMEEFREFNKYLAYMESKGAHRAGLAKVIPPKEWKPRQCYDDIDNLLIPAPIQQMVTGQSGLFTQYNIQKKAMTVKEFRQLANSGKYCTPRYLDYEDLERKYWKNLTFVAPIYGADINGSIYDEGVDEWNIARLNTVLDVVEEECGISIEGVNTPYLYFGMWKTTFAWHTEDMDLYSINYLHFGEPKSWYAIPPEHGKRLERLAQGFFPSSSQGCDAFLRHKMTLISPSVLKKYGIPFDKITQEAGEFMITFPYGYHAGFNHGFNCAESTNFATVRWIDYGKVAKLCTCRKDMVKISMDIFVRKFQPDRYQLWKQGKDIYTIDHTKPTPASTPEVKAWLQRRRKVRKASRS
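System: N-terminal GST-fused human GASC-1 (KDM4C) fragment, residues 2-372 / Amount: 10 nM GST-KDM4C in enzyme reaction / Also added: H3K9me3 peptide with Fe(II)/2OG / Times: 30 min demethylation and 1 h detection at room temperature / Signal: LANCE TR-FRET / Read-out basis: Fall in 671/618 emission ratio as inhibition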
T cruzi growth-1: T. cruzi proliferation inhibition. AID 624255. inhibition, % at 8.34 µM. T. cruzi beta-gal in NIH3T3, GalScreen luminescence, 90 h. 77,000 compounds, 5.9% hits;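 active = mean inhibition above about 93%, with at least 55% of replicates each passing it, limit read from the data, passing the limit was not always enough; inconclusive = only one of those two conditions holds; inactive = neither condition holds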
IDH1 R132H inh: inhibitors of human IDH1 R132H; O75874; AID 624101; IDH1 R132H reductase, diaphorase/resazurin fluorescence, 60 min; 70,000 compounds, 0.18% hits; inhibition, % at 10 µM; in the data active = inhibition above about 34%; inconclusive = no clear call, values can overlap the other calls; inactive = below about 11%;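 also: 0% = DMSO and 100% = no enzyme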
Target sequence (O75874 whole entry R132H): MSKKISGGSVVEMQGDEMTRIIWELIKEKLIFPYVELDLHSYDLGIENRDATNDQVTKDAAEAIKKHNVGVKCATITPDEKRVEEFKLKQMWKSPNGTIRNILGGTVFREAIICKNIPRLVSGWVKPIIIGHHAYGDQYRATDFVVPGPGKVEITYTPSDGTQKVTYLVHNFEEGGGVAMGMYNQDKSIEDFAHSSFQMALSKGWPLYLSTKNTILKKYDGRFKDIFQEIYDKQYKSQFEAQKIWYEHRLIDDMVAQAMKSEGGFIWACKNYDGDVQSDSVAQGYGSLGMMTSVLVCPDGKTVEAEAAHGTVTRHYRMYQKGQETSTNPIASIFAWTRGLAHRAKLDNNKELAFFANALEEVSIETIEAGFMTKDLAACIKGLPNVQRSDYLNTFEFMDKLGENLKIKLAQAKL
T cruzi growth-2: blocks T. cruzi growth in NIH3T3 host cells; shares compounds with T cruzi growth-1; T. cruzi beta-gal in NIH3T3, GalScreen luminescence, 90 h; inhibition, % at 8.35 µM; 5,600 compounds, 72% hits;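 active = mean replicate inhibition above about 95% and at least 55% of replicates individually reaching it, limit read from the data; inconclusive = only one of the two criteria is met; inactive = neither criterion is met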
T cruzi growth-3: inhibitors of T. cruzi proliferation; shares compounds with T cruzi growth-1; T. cruzi beta-gal in NIH3T3, GalScreen luminescence, 90 h; inhibition, % at 2.09 µM; 5,600 compounds, 21% hits; AID 651740;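 active = mean inhibition above about 95%, with at least 55% of replicates also reaching it, limit read from the data; inconclusive = meets just one of the two conditions; inactive = meets neither condition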;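 also: plate controls were neutral control median for no effect and positive control median for full effect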
NIH3T3 tox: kills mouse NIH/3T3 fibroblasts. shares compounds with T cruzi growth-1. NIH/3T3 viability, CellTiter-Glo ATP luminescence, 90 h. cytotoxicity (signal decrease), % at 8.35 µM. 5,600 compounds, 14% hits. AID 651742;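 active = mean signal decrease across replicates above about 35% based on untreated-well scatter, with enough replicates individually passing, limit read from the data; inconclusive = no rule stated though some were filed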;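 also: 0% = median of neutral control wells and 100% = median of positive control wells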
NIH3T3 tox 2: NIH/3T3 (mouse) viability loss. shares compounds with T cruzi growth-1. NIH/3T3 viability, CellTiter-Glo ATP luminescence, 90 h. inhibition, % at 24.9 µM. 5,600 compounds, 56% hits. AID 651744;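 active = mean loss of cell viability signal at or above a set limit, and enough replicates individually reaching it; inconclusive = meets only the mean limit or only the replicate share; inactive = meets neither condition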;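 also: 0% = median of neutral control wells and 100% = median of positive control wells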
* hit, by the source's call; ? = inconclusive; nt = no result given. In the library only some 5.9% were active in any assay of this set; here they are far more common.

SMILES | Pf Dd2 inh | KDM4C inh | T cruzi growth-1 | IDH1 R132H inh | T cruzi growth-2 | T cruzi growth-3 | NIH3T3 tox | NIH3T3 tox 2
C[C@@H]1CCCCO[C@@H](CN(C)C(=O)Nc2ccc(C(F)(F)F)cc2)[C@H](C)CN([C@@H](C)CO)C(=O)c2cc(NC(=O)C3CCCCC3)ccc2O1 | -50 | 0 | 94 | nt | nt | nt | nt | nt
OC[C@H]1Nc2ccc(-c3ccccc3)cc2[C@H]2[C@@H]1CCN2Cc1ccc(F)cc1 | -76 | 1 | 104* | nt | 99* | 113* | 26 | 105*
COc1ccc(CN(C)C[C@@H]2Oc3ccc(NS(=O)(=O)c4ccc(C)cc4)cc3CC(=O)N([C@@H](C)CO)C[C@@H]2C)cc1 | -11 | -2 | 108* | 3 | 85 | 13 | 11 | 22
COCC#Cc1ccc2c(c1)O[C@H](CN(C)CC1CCOCC1)[C@H](C)CN([C@@H](C)CO)S2(=O)=O | -77 | 0 | 13 | nt | nt | nt | nt | nt
COc1ccc(S(=O)(=O)N(C)C[C@H]2OCCCC[C@@H](C)Oc3ccc(NC(=O)Nc4ccccc4)cc3C(=O)N([C@@H](C)CO)C[C@@H]2C)cc1 | -64 | -2 | 100* | nt | 112* | 1 | 8 | ?
COc1ccc(NC(=O)N(C)C[C@H]2OCCCC[C@H](C)Oc3ccc(NS(=O)(=O)c4cccs4)cc3C(=O)N([C@@H](C)CO)C[C@@H]2C)cc1 | -51 | -2 | 52 | 1 | nt | nt | nt | nt
Cc1ccc(S(=O)(=O)N[C@H]2CC[C@H](CC(=O)N3CCc4ccccc4C3)O[C@H]2CO)cc1 | 14 | -1 | -13 | 0 | nt | nt | nt | nt
Cc1ccc(S(=O)(=O)N(C)C[C@H]2Oc3c(cccc3N(C)C)C(=O)N([C@H](C)CO)C[C@@H]2C)cc1 | 0 | -1 | ? | -5 | 99* | 15 | 8 | 28*
COc1ccc(NC(=O)N2CCCCN3[C@H](C2)[C@@H](c2ccc(C#Cc4ccccn4)cc2)[C@@H]3CO)cc1 | -16 | -1 | 103* | nt | 103* | 94 | 9 | 38*
COc1ccc(C#Cc2ccc([C@@H]3[C@@H](CO)N4CCCCN(C(=O)Nc5ccccc5F)C[C@@H]34)cc2)cc1 | -91* | -1 | 127* | nt | 99* | 114* | -42 | 51*
OC[C@H]1[C@H](c2ccc(C#Cc3ccccc3F)cc2)[C@H]2CN(CC3CCOCC3)CCCCN21 | -3 | -1 | 66 | nt | nt | nt | nt | nt
C[C@@H]1CN([C@H](C)CO)C(=O)c2cc(/C=C/c3ccccc3)cnc2O[C@@H]1CN(C)S(=O)(=O)c1ccccc1 | -37 | 0 | 89 | nt | nt | nt | nt | nt
COc1ccccc1-c1cnc2c(c1)C(=O)N([C@H](C)CO)C[C@@H](C)[C@@H](CN(C)Cc1cccc(F)c1)O2 | -9 | -1 | 47 | -2 | nt | nt | nt | nt
Cc1ccc(S(=O)(=O)N(C)C[C@@H]2Oc3cc(C4=CCCC4)ccc3S(=O)(=O)N([C@@H](C)CO)C[C@H]2C)cc1 | -61 | 0 | nt | 0 | nt | nt | nt | nt
COc1ccc(NC(=O)Nc2ccc3c(c2)C(=O)N([C@H](C)CO)C[C@@H](C)[C@@H](CN(C)Cc2ccncc2)OCCCC[C@H](C)O3)cc1 | -46 | 2 | 90 | nt | nt | nt | nt | nt
CCCNC(=O)N1[C@@H](C#N)[C@@H](c2ccccc2)[C@@H]1CO | 8 | -2 | -62 | nt | nt | nt | nt | nt
C[C@H](CO)N1C[C@H](C)[C@H](CN(C)Cc2ccc(Oc3ccccc3)cc2)Oc2c(NC(=O)c3ccc(-c4nccs4)cc3)cccc2C1=O | -61 | -12 | 103* | nt | 110* | 109* | 24 | 25*
Cc1ccc(-c2ccc3c(c2)O[C@@H](CN(C)Cc2cccnc2)[C@@H](C)CN([C@H](C)CO)S3(=O)=O)cc1 | -66 | 1 | 104* | nt | 107* | 102* | 62* | 31*
CC=Cc1ccc2n(c1=O)C[C@H]1[C@H](CO)[C@@H](C(=O)NCC)[C@@H]2N1S(=O)(=O)c1cn(C)cn1 (mixture of isomers) | 4 | -1 | 75 | nt | nt | nt | nt | nt
CC(C)NC(=O)N(C)C[C@H]1Oc2cc(-c3ccncc3)ccc2S(=O)(=O)N([C@H](C)CO)C[C@@H]1C | -1 | -1 | 107* | 0 | 87 | 58 | 1 | 11
C[C@@H]1CN([C@@H](C)CO)C(=O)c2cc(NC(=O)Nc3cccc4ccccc34)ccc2O[C@@H](C)CCCCO[C@H]1CN(C)Cc1ccc(C(F)(F)F)cc1 | -52 | 0 | ? | -11 | 109* | 117* | 29 | 11
C[C@H](CO)N1C[C@H](C)[C@H](CN(C)Cc2ccccn2)Oc2cc(Br)ccc2S1(=O)=O | -1 | 3 | -9 | -2 | nt | nt | nt | nt
Cc1ccc(-c2ccc3c(c2)O[C@H](CN(C)Cc2ccc(F)cc2)[C@@H](C)CN([C@H](C)CO)S3(=O)=O)cc1 | -66 | 0 | 98* | 0 | 102* | 100* | 46* | 104*
COc1cc(/C=N/NC(=O)CCCCC(=O)NO)c(Br)cc1O | nt | nt | nt | -1 | nt | nt | nt | nt
CC(C)CC#Cc1ccc2c(c1)O[C@@H](CN(C)C(=O)CC1CC1)[C@@H](C)CN([C@@H](C)CO)S2(=O)=O | -37 | -1 | nt | -1 | nt | nt | nt | nt
SMILES | Pf Dd2 inh | KDM4C inh | T cruzi growth-1 | IDH1 R132H inh | T cruzi growth-2 | T cruzi growth-3 | NIH3T3 tox | NIH3T3 tox 2
COc1ccc(S(=O)(=O)N(C)C[C@H]2Oc3cc(-c4cccc(F)c4)ccc3S(=O)(=O)N([C@H](C)CO)C[C@@H]2C)cc1 | -72 | -1 | nt | -1 | nt | nt | nt | nt
C[C@H](CO)N1C[C@H](C)[C@@H](CN(C)S(=O)(=O)c2ccc(Cl)cc2)Oc2c(NC(=O)Nc3ccc(C(F)(F)F)cc3)cccc2C1=O | -70 | nt | ? | 1 | 90 | 111* | 46* | 105*
CC(C)CC#Cc1ccc2c(c1)O[C@@H](CN(C)S(=O)(=O)c1ccc(F)cc1)[C@@H](C)CN([C@@H](C)CO)S2(=O)=O | -53 | 1 | nt | 0 | nt | nt | nt | nt
C[C@@H]1CN([C@@H](C)CO)S(=O)(=O)c2ccc(C#Cc3ccncc3)cc2O[C@H]1CN(C)C(=O)C1CC1 | -41 | -1 | 73 | nt | nt | nt | nt | nt
Cc1ccc(S(=O)(=O)N(C)C[C@@H]2Oc3c(NS(=O)(=O)c4ccccc4)cccc3C(=O)N([C@H](C)CO)C[C@H]2C)cc1 | 2 | 2 | 39 | nt | nt | nt | nt | nt
COc1ccc(S(=O)(=O)N(C)C[C@@H]2OCCCC[C@@H](C)Oc3ccc(NC(=O)Nc4ccccc4)cc3C(=O)N([C@H](C)CO)C[C@H]2C)cc1 | -79 | -4 | 104* | -1 | 104* | 62 | -17 | 17
